Assay results taken from ChEMBL document CHEMBL1121917, “Structure--activity relationships in a broad-spectrum anthelmintic series. Acid chloride phenylhydrazones. 1. Aryl substitutions and chloride variations” (1981).

Tests used:
[1] = test system: Ovis aries; experiment: Percent reduction in Ostertagia eggs per gram, after oral treatment of 100 mg/kg dose of compound perorally in sheep; type: functional, Egg
In short: (§1)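 Naturally parasitized lambs were dosed orally at the stated mg/kg. Dosing was either as a suspension of finely ground compound by stomach tube, or as ground compound weighed into gelatin capsules and given by balling gun. Activity was scored by the clinical test method: the decrease in posttreatment helminth eggs per gram.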

[2] = test system: Ovis aries; experiment: Percent reduction in Nematodirus eggs per gram, after oral treatment of 100 mg/kg dose of compound perorally in sheep; type: functional, Egg; in short: as §1
[3] = test system: Ovis aries; experiment: Percent reduction in Strongyloides eggs per gram, after oral treatment of 100 mg/kg dose of compound perorally in sheep; type: functional, Egg
In short: (§2)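 Naturally parasitized lambs, dosed orally either with a suspension by stomach tube or with finely ground compound in gelatin capsules by balling gun. Activity was scored by the clinical test method, meaning a significant fall in helminth egg counts after treatment.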

[4] = test system: Ovis aries; experiment: Percent reduction in Trichostrongylus eggs per gram, after oral treatment of 100 mg/kg dose of compound perorally in sheep; type: functional, Egg; in short: as §2
[5] = test system: Ovis aries; experiment: Percent reduction in Oesophagostomum eggs per gram, after oral treatment of 100 mg/kg dose of compound perorally in sheep; type: functional, Egg; in short: as §1
[6] = test system: Ovis aries; experiment: Percent reduction in Trichuris eggs per gram, after oral treatment of 100 mg/kg dose of compound perorally in sheep; type: functional, Egg
[7] = test system: Ovis aries; experiment: Percent reduction in Haemonchus eggs per gram, after oral treatment of 100 mg/kg dose of compound perorally in sheep; type: functional, Egg
In short: (§3)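 Naturally parasitized lambs received compound orally, either as the aqueous suspension by stomach tube or as finely ground powder in gelatin capsules by balling gun. Activity was judged by the clinical test method, as a significant decrease in posttreatment helminth egg counts.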

[8] = test system: Ovis aries; experiment: Percent reduction in Strongyloides eggs per gram, after treatment of 100 mg/kg dose of compound perorally in sheep; type: functional, Egg; details: route oral; in short: as §2
[9] = test system: Ovis aries; experiment: Percent reduction in Nematodirus eggs per gram, after treatment with 400 mg/kg dose of compound perorally in sheep; type: functional, Egg; details: route oral; in short: as §1
[10] = test system: Ovis aries; experiment: Percent reduction in Nematodirus eggs per gram, after treatment of 100 mg/kg dose of compound perorally in sheep; type: functional, Egg; details: route oral; in short: as §1
[11] = test system: Ovis aries; experiment: Percent reduction in Haemonchus eggs per gram, after treatment with 450 mg/kg dose of compound perorally in sheep; type: functional, Egg; details: route oral; in short: as §1
[12] = test system: Ovis aries; experiment: Percent reduction in Moniezia eggs per gram, after treatment with 400 mg/kg dose of compound perorally in sheep; type: functional, Egg; details: route oral; in short: as §1
[13] = test system: Ovis aries; experiment: Percent reduction in Ostertagia eggs per gram, after treatment with 450 mg/kg dose of compound perorally in sheep; type: functional, Egg; details: route oral; in short: as §2
[14] = test system: Ovis aries; experiment: Percent reduction in Cooperia eggs per gram, after treatment of 200 mg/kg dose of compound perorally in sheep; type: functional, Egg; details: route oral; in short: as §3
[15] = test system: Ovis aries; experiment: Percent reduction in Oesophagostomum eggs per gram, after treatment with 350 mg/kg dose of compound perorally in sheep; type: functional, Egg; details: route oral; in short: as §1
[16] = test system: Ovis aries; experiment: Percent reduction in Haemonchus eggs per gram, after treatment of 250 mg/kg dose of compound perorally in sheep; type: functional, Egg; details: route oral; in short: as §3
[17] = organism: Canis familiaris; experiment: Percent reduction in Uncinaria eggs per gram, after treatment of 100 mg/dog dose of compound in a single treatment; type: functional, Canis lupus familiaris, Egg
[18] = test system: Ovis aries; experiment: Percent reduction in Trichuris eggs per gram, after treatment of 100 mg/kg dose of compound perorally in sheep; type: functional, Egg; details: route oral
[19] = test system: Ovis aries; experiment: Percent reduction in Trichuris eggs per gram, after treatment with 250 mg/kg dose of compound perorally in sheep; type: functional, Egg; details: route oral; in short: as §2
[20] = organism: Mus musculus; experiment: Percent clearance of Hymenolepis nana from mouse after oral treatment of 1.87 mg/mouse/day; type: functional
In short: (§4)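 Mice naturally carrying Syphacia obvelata were experimentally infected with Nematospiroides dubius and Hymenolepis nana, then grouped after a 2-week prepatency. Finely ground compound was suspended in aqueous 0.10% carboxymethylcellulose, 0.04% polysorbate 80 and 0.0042% polyparaben, and 0.1 mL was given orally by cannula once daily for 4 days to five mice. Necropsy followed 2 days later, scoring presence or absence of each parasite. Control clearance was subtracted from the treated clearance.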

[21] = test system: Ovis aries; experiment: Percent reduction in Strongyloides eggs per gram, after treatment with 450 mg/kg dose of compound perorally in sheep; type: functional, Egg; details: route oral; in short: as §2
[22] = test system: Ovis aries; experiment: Percent reduction in Trichuris eggs per gram, after treatment with 450 mg/kg dose of compound perorally in sheep; type: functional, Egg; details: route oral; in short: as §2
[23] = test system: Ovis aries; experiment: Percent reduction in Cooperia eggs per gram, after treatment of 100 mg/kg dose of compound perorally in sheep; type: functional, Egg; details: route oral; in short: as §3
[24] = test system: Ovis aries; experiment: Percent reduction in Oesophagostomum eggs per gram, after treatment of 200 mg/kg dose of compound perorally in sheep; type: functional, Egg; details: route oral; in short: as §1
[25] = test system: Ovis aries; experiment: Percent reduction in Ostertagia eggs per gram, after treatment of 100 mg/kg dose of compound perorally in sheep; type: functional, Egg; details: route oral; in short: as §1
[26] = organism: Mus musculus; experiment: Percent clearance of Nematospiroides dubius from mouse after oral treatment of 1.87 mg/mouse/day; type: functional; in short: as §4
[27] = test system: Ovis aries; experiment: Percent reduction in Trichuris eggs per gram, after treatment of with 200 mg/kg dose of compound perorally in sheep; type: functional, Egg; details: route oral
[28] = test system: Ovis aries; experiment: Percent reduction in Haemonchus eggs per gram, after treatment of 200 mg/kg dose of compound perorally in sheep; type: functional, Egg; details: route oral; in short: as §3
[29] = test system: Ovis aries; experiment: Percent reduction in Nematodirus eggs per gram, after treatment with 250 mg/kg dose of compound perorally in sheep; type: functional, Egg; details: route oral; in short: as §1
[30] = test system: Ovis aries; experiment: Percent reduction in Trichostrongylus eggs per gram, after ral treatment of 200 mg/kg dose of compound perorally in sheep; type: functional, Egg; details: route oral; in short: as §2
[31] = test system: Ovis aries; experiment: Percent reduction in Cooperia eggs per gram, after treatment with 400 mg/kg dose of compound perorally in sheep; type: functional, Egg; details: route oral; in short: as §3
[32] = test system: Ovis aries; experiment: Percent reduction in Trichuris eggs per gram, after treatment with 350 mg/kg dose of compound perorally
[33] = test system: Ovis aries; experiment: Percent reduction in Strongyloides eggs per gram, after treatment with 400 mg/kg dose of compound perorally in sheep; type: functional, Egg; details: route oral; in short: as §2
[34] = test system: Ovis aries; experiment: Percent reduction in Haemonchus eggs per gram, after treatment with 400 mg/kg dose of compound perorally in sheep; type: functional, Egg; details: route oral; in short: as §1
[35] = test system: Ovis aries; experiment: Percent reduction in Trichostrongylus eggs per gram, after oral treatment of 250 mg/kg dose of compound perorally in sheep; type: functional, Egg; in short: as §2
[36] = test system: Ovis aries; experiment: Percent reduction in Trichostrongylus eggs per gram, after treatment with 350 mg/kg dose of compound perorally in sheep; type: functional, Egg; details: route oral
[37] = test system: Ovis aries; experiment: Percent reduction in Moniezia eggs per gram, after treatment of 200 mg/kg dose of compound perorally in sheep; type: functional, Egg; details: route oral; in short: as §1
[38] = test system: Ovis aries; experiment: Percent reduction in Oesophagostomum eggs per gram, after treatment of 100 mg/kg dose of compound perorally in sheep; type: functional, Egg; details: route oral; in short: as §1
[39] = test system: Ovis aries; experiment: Percent reduction in Trichostrongylus eggs per gram, after treatment with 400 mg/kg dose of compound perorally in sheep; type: functional, Egg; details: route oral; in short: as §2
[40] = test system: Ovis aries; experiment: Percent reduction in Ostertagia eggs per gram, after oral treatment of 250 mg/Kg dose of compound perorally in sheep; type: functional, Egg; in short: as §1
[41] = test system: Ovis aries; experiment: Percent reduction in Oesophagostomum eggs per gram, after treatment with 250 mg/kg dose of compound perorally in sheep; type: functional, Egg; details: route oral; in short: as §1
[42] = test system: Ovis aries; experiment: Percent reduction in Trichostrongylus eggs per gram, treatment of 100 mg/kg dose of compound perorally in sheep; type: functional, Egg; details: route oral
[43] = test system: Ovis aries; experiment: Percent reduction in Ostertagia eggs per gram, after treatment with 350 mg/kg dose of compound perorally in sheep; type: functional, Egg; details: route oral; in short: as §2
[44] = test system: Ovis aries; experiment: Percent reduction in Trichuris eggs per gram, after treatment with 400 mg/kg dose of compound perorally in sheep; type: functional, Egg; details: route oral; in short: as §2
[45] = test system: Ovis aries; experiment: Percent reduction in Trichostrongylus eggs per gram, after treatment with 450 mg/kg dose of compound perorally in sheep; type: functional, Egg; details: route oral; in short: as §2
[46] = test system: Ovis aries; experiment: Percent reduction in Strongyloides eggs per gram, after treatment with 350 mg/kg dose of compound perorally in sheep; type: functional, Egg; details: route oral; in short: as §2
[47] = test system: Ovis aries; experiment: Percent reduction in Oesophagostomum eggs per gram, after treatment with 400 mg/kg dose of compound perorally in sheep; type: functional, Egg; details: route oral; in short: as §1
[48] = test system: Ovis aries; experiment: Percent reduction in Nematodirus eggs per gram, after treatment with 350 mg/kg dose of compound perorally in sheep; type: functional, Egg; details: route oral; in short: as §1
[49] = organism: Canis familiaris; experiment: Percent reduction in Ancylostoma eggs per gram, after treatment of 100 mg/dog dose of compound in a single treatment; type: functional, Canis lupus familiaris, Egg
In short: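 Dogs naturally infected with Toxascaris leonina were experimentally infected with mixed Ancylostoma caninum and Uncinaria stenocephala larvae. Finely ground compound was given orally in gelatin capsules. Fecal egg counts were taken three times before and three times after treatment, and activity was taken as the fall in egg counts.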

[50] = test system: Ovis aries; experiment: Percent reduction in Ostertagia eggs per gram, after treatment of 200 mg/kg dose of compound perorally in sheep; type: functional, Egg; details: route oral; in short: as §1
[51] = test system: Ovis aries; experiment: Percent reduction in Ostertagia eggs per gram, after treatment with 400 mg/kg dose of compound perorally in sheep; type: functional, Egg; details: route oral; in short: as §2
[52] = test system: Ovis aries; experiment: percent reduction in Strongyloides eggs per gram, after treatment with 250 mg/kg dose of compound perorally in sheep; type: functional, Egg; details: route oral
[53] = test system: Ovis aries; experiment: Percent reduction in Nematodirus eggs per gram, after treatment of 200 mg/kg dose of compound perorally in sheep; type: functional, Egg; details: route oral; in short: as §1
[54] = organism: Canis familiaris; experiment: Percentt reduction in Toxascaris eggs per gram, after treatment of 100 mg/dog dose of compound in a single treatment; type: functional, Canis lupus familiaris, Egg
[55] = test system: Ovis aries; experiment: Percent reduction in Strongyloides eggs per gram, after treatment of 200 mg/kg dose of compound perorally in sheep; type: functional, Egg; details: route oral; in short: as §2
[56] = organism: Mus musculus; experiment: Percent clearance of Nematospiroides dubius from mouse after oral treatment of 0.12 mg/mouse/day; type: functional; in short: as §4
[57] = organism: Mus musculus; experiment: Percent clearance of Hymenolepis nana from mouse after oral treatment of 0.12 mg/mouse/day; type: functional; in short: as §4

Cl/C(=N\Nc1ccccc1)c1ccc(Cl)cc1
100%: Reduction [1] | Reduction [2] | Reduction [3] | Reduction [5] | Reduction [7]
0%: Reduction [6]
99%: Reduction [4]

FC(F)(F)c1cccc(/C(Cl)=N/Nc2ccccc2)c1
100%: Reduction [9] | Reduction [10] | Reduction [11] | Reduction [12] | Reduction [13] | Reduction [14] | Reduction [15] | Reduction [17] | Reduction [21] | Reduction [23] | Reduction [24] | Reduction [31] | Reduction [33] | Reduction [34] | Reduction [36] | Reduction [37] | Reduction [38] | Reduction [39] | Reduction [43] | Reduction [45] | Reduction [46] | Reduction [47] | Reduction [48] | Reduction [49] | Reduction [50] | Reduction [51] | Reduction [53] | Reduction [54] | Reduction [55]
59%: Reduction [52]
98%: Reduction [8] | Reduction [25] | Reduction [7]
29%: Reduction [29]
0%: Reduction [22] | Parasite_Clearance [26] | Reduction [27] | Reduction [32]
57%: Reduction [19]
86%: Reduction [40]
91%: Reduction [41]
62%: Reduction [44]
99%: Reduction [28] | Reduction [30]
97%: Reduction [42]
84%: Reduction [16]
35%: Reduction [18]
71%: Reduction [35]
75%: Parasite_Clearance [20]

Cc1cccc(/C(Cl)=N/Nc2ccccc2)c1
0%: Parasite_Clearance [56] | Parasite_Clearance [57]
